Screening data from PubChem BioAssay.
Kir21 block = inhibitors of mouse Kir2.1 inward-rectifier potassium channel. P35561. HEK293-Kir2.1, FluxOR thallium flux fluorescence; hits give low values. B-score at 10 µM. hit rate 0.85% among 310,000;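 active = fluorescence ratio B-score at or below minus 3 SD of library scores, with starting-brightness B-score within 2 SD, cut at about -4.2 in these data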;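 note: channel flux triggered by added potassium and thallium sulfate stimulus; B-score of peak minus minimum fluorescence over baseline after thallium stimulus; more negative B-score means stronger Kir2.1 block with less thallium influx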
TRPC4 block = TRPC4 (mouse) channel inhibition; Q9QUQ5; HEK293 TRPC4beta/mu-opioid, DAMGO-evoked Fluo4 calcium flux; hits give low values; B-score at 10 µM; hit rate 0.39% among 300,000; AID 2247;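 active = B-score over 3 SD under the library average, no early fluorescence shift, positive overall ratio signal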
Target sequence (Q9QUQ5 whole entry, looked up): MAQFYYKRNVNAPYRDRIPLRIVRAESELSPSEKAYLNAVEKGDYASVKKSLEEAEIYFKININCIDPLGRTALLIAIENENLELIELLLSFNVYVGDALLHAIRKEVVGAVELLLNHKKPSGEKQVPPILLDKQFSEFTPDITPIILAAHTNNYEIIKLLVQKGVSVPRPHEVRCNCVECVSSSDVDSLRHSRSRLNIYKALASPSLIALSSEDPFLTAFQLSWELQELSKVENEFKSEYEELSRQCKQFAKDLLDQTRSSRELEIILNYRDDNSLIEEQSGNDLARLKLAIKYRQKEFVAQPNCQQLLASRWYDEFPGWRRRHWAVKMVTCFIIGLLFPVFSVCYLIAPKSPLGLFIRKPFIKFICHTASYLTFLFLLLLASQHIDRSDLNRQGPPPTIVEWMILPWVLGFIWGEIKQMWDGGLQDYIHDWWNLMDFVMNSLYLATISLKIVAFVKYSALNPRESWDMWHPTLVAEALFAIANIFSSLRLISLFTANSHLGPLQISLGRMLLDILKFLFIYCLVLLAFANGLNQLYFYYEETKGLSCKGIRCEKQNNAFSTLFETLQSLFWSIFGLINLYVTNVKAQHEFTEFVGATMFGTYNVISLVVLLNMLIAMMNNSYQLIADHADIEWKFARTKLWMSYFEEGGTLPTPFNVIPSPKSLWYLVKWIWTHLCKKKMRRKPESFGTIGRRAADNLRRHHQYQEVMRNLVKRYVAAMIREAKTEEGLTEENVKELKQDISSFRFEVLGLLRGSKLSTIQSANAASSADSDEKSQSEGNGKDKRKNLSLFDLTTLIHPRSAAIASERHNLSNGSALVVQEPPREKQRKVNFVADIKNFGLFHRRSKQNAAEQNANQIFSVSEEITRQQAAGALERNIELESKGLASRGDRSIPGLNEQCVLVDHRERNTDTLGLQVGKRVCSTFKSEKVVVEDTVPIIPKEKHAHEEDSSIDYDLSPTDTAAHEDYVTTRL
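Signal: kinetic Fluo4 fluorescence imaging of calcium influx. Material: stable TRPC4beta/mu-opioid receptor HEK293 cells. Probe or stimulus: DAMGO in two steps, submaximal then maximal.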
TRPC4 act = TRPC4 (mouse) channel activation; HEK293 TRPC4beta/mu-opioid, Fluo4 calcium fluorescence; hits give high values; B-score at 10 µM; hit rate 0.49% among 310,000;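 active = B-score above 5 SD of library B-scores, and initial fluorescence ratio not above library mean plus 5 SD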;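 note: positive B-score marks a calcium rise read as TRPC4 activation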
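Incubation: 45 min room-temperature Fluo4 loading, 110 s read / System: HEK293 cells stably co-expressing mouse TRPC4beta and mu-opioid receptor / Signal: Fluo4 fluorescence, kinetic / Control set: buffer (low) and maximal DAMGO (high) / Measure: integrated baseline-normalised fluorescence ratio, converted to per-well B score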
TRPC6 act = activators of mouse TRPC6 channel; HEK293-TRPC6 membrane potential dye fluorescence; hits give high values; B-score at 10 µM; hit rate 0.13% among 310,000;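 active = B-score of the integrated fluorescence ratio above library mean plus 3 SD, and starting fluorescence ratio within library mean plus 5 SD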;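 note: higher score means more depolarization so channel activation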
TRPC4 PAM = allosteric potentiators of mouse TRPC4 channel; Q9QUQ5; HEK293 TRPC4beta/mu-opioid, DAMGO EC20, Fluo-4 Ca2+ flux; hits give high values; B-score at 10 µM; hit rate 0.42% among 310,000; AID 2227;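 active = B-score of calcium response area above 5 SD of library B-scores, with initial fluorescence ratio within 5 SD of library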;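 note: B-score of integrated fluorescence ratio over time as area under calcium response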
TRPC6 inhibitor = inhibitors of mouse TRPC6 channel. HEK293-TRPC6, membrane potential dye, ACh-evoked depolarization; hits give low values. B-score at 10 µM. hit rate 1.1% among 310,000. AID 2553;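 active = B-score under library mean minus 3 SD, initial fluorescence not abnormally high, positive integrated signal ratio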;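 note: B-score derived from integrated fluorescence ratio over the kinetic read; more negative B-score means stronger inhibition of depolarization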
* = called active by the depositor; i = inactive. Most compounds without a hit are left out; they make up all but 2.9% or so of the library.

SMILES	Kir21 block	TRPC4 block	TRPC4 act	TRPC6 act	TRPC4 PAM	TRPC6 inhibitor
CCOC(=O)C1(Cc2cccc(F)c2)CCN(Cc2c(C)nn(CC)c2C)CC1	-1.37	-6*	i	i	i	i
CN1CCN(CCCNC(=O)CN2C(=O)COc3ccccc32)CC1	-0.18	-6*	i	i	i	i
Cc1ccc(-c2c(C(=O)N/N=C/c3ccc(OC(C)C)cc3)nnn2-c2nonc2N)cc1	-0.57	i	i	i	18*	i
CON(C)c1nc(OCCNC(=O)OCc2ccc(Cl)cc2Cl)nc(N(C)C)n1	-4.28*	i	i	i	i	i
CN(C)/C=C/C(=O)c1ccc(Oc2ccccc2)cc1	0.29	i	i	i	i	i
OCC(Cc1ccccc1)NCc1ccccc1C(F)(F)F (centres undefined)	-0.78	-6*	i	i	i	i
CCN(CCO)Cc1csc2ccc(Br)cc12	-0.79	i	i	i	18*	i
CC(=O)Oc1c(Cl)cc(Cl)cc1/C=C/c1ccc2ccccc2n1	-1.66	i	i	i	i	i
Cc1onc(-c2ccccc2)c1CNC(=O)C1COc2ccccc2O1 (centres undefined)	-5.43*	i	i	i	i	i
CN(C)Cc1ccccc1Sc1cccc2ccccc12	-5.35*	i	i	i	i	i
COc1ccc2cc3cc(C(=O)NCCC(C)C)oc3nc2c1	-0.04	i	i	i	i	i
O=C(COC(=O)CNS(=O)(=O)c1c(Cl)cccc1Cl)Nc1cccnc1Cl	0	i	i	i	i	i
Cc1ccc2[nH]c3c(=O)n(CCc4cnc[nH]4)cnc3c2c1	0.73	i	211*	i	i	i
O=C(NCc1ccco1)c1ccc2nc3sc4c(c3c(=O)n2c1)CCCC4	-0.11	-6*	i	i	i	i
CC(C)(C)n1cnc2cc(NCc3ccc(Br)cc3)ccc21	0.08	i	i	i	25*	i
COc1cccc(CN(C)C(=O)CCN(c2ccccc2)S(=O)(=O)c2ccc(C)cc2)c1OC	-0.59	i	i	i	i	i
O=C(c1ccc2c(c1)OCCO2)N1CCN(c2ncc(C(F)(F)F)cc2Cl)CC1	1.39	i	49*	i	i	i
COc1ccc(N2CCN(c3cc(C)c4ccc(C)cc4n3)CC2)cc1	-0.42	i	i	i	12*	i
CCn1cc(C(=O)O)c(=O)c2cc(F)c(N3CCN(C)CC3)cc21	-0.09	i	i	i	i	i
Cc1oc(-c2ccc(Cl)cc2)nc1CSCC(=O)NC1CCN(Cc2ccccc2)CC1	-1.79	i	i	i	12*	i
CC(CC(=O)N(C)CC(=O)Nc1ccc(N2CCOCC2)cc1)c1ccccc1 (centres undefined)	-0.01	i	i	i	i	i
Cc1cnc(C(=O)Nc2cc(S(=O)(=O)N3CCOCC3)ccc2N2CCN(C)CC2)cn1	-0.5	i	i	i	11*	i
Cn1c(=N)n(CC(=O)c2ccc(Br)cc2)c2ccccc21	-0.38	i	i	i	i	i
CC(NCc1cccs1)c1ccccc1 (centres undefined)	0.5	i	i	i	i	i
COc1ccc(OC)c(NC(=O)COC(=O)Cc2ccc(-c3ccccc3)cc2)c1	-0.35	i	i	i	21*	i
SMILES	Kir21 block	TRPC4 block	TRPC4 act	TRPC6 act	TRPC4 PAM	TRPC6 inhibitor
CCC(Sc1nc2c(cnn2-c2ccc(Cl)cc2)c(=O)[nH]1)C(=O)OC (centres undefined)	1.3	i	i	i	i	i
O=C(CSc1nnc(-c2ccccc2)n1CC1CCCO1)N1CCCC1 (centres undefined)	0.54	i	i	i	i	i
CC(C)(CSc1ccccn1)NS(=O)(=O)c1ccccc1	-1.15	i	i	i	i	i
O=C(NC(=S)N1CCN(c2ccc([N+](=O)[O-])cc2Cl)CC1)c1ccco1	1.06	i	i	i	12*	i
CCOC(=O)N1CCN(C(=O)c2ccc3c(=O)n(-c4ccc(OC)cc4OC)c(=S)[nH]c3c2)CC1	0.27	i	i	i	i	i
CCC(C)(C)c1ccc(OCCCC[n+]2cccc(C)c2C)c(C(C)(C)CC)c1	-9.53*	i	i	i	i	-5.27*
COc1cccc(NC(=O)CSc2nc3c(sc4ccccc43)c(=O)n2CCCN2CCCC2)c1	-5.68*	i	i	i	i	i
CCOc1ccc(NC(=O)NNC(=O)c2cccnc2)cc1	-0.03	i	i	i	i	i
COc1ccc(CN2CCCC(C(=O)N3CCc4ccccc4C3)C2)cc1OC (centres undefined)	-3.46	i	i	i	i	i
COC(CNC(=O)C(=O)NCC1OCCN1S(=O)(=O)c1ccccc1)OC (centres undefined)	-1.26	i	i	i	i	i
CCCCN(C(=O)Cn1nnc2ccccc21)C(C(=O)NCCOC)c1ccc(OC)cc1 (centres undefined)	0.19	i	i	i	i	i
CCN(CC)CCn1c2ccccc2c2n[nH]c(=S)nc21	1	i	63*	i	i	i
CS(=O)(=O)Nc1ccc(C2=NN(C(=O)c3ccco3)C(c3ccco3)C2)cc1 (centres undefined)	-0.48	i	i	i	i	i
CN1c2ccccc2C(C)(C)[C@]12C=Cc1cc(O)ccc1O2	-5.86*	i	i	i	i	i
COc1cc(/C=C2\CCC/C(=C\c3ccc(O)c(OC)c3)C2=O)ccc1O	1.01	-6*	i	i	i	i
C=CCc1ccc(OCC(O)CN2CCN(Cc3ccc(Cl)cc3)CC2)c(OC)c1 (centres undefined)	-8.26*	i	i	i	10*	i
COc1ccc(/C=N/NC(=O)c2ccc(F)cc2)cc1CN1CCc2cc(OC)c(OC)cc2C1C (centres undefined)	-0.15	-6*	i	i	i	i
O=S(=O)(Nc1ccc(N2CCOCC2)cc1)c1ccc2ccccc2c1	1.29	i	i	i	i	i
CCOC(=O)C1(CC2CC2)CCN(Cc2ccc(O)c(Cl)c2)CC1	-1.19	-7*	75*	i	i	i
Oc1c(Br)cc(Br)c(/C=N/n2c(-c3ccccc3)n[nH]c2=S)c1Br	1.78	i	i	i	28*	i
CN(C)Cc1c(O)ccc2occ(C(=O)c3ccccc3)c12	-1.07	i	i	i	i	i
COc1cc(/C=C/C(=O)OCC(=O)Nc2ccc(S(=O)(=O)N3CCCC3)cc2)ccc1O	0.38	i	i	i	i	i
CN1CCN(c2oc(-c3ccco3)nc2S(=O)(=O)c2ccccc2)CC1	0.36	i	i	i	i	i
COc1ccc(C)cc1N(C(=O)c1snc(C(N)=O)c1N)C(C(=O)NC1CCCCC1)c1ccc(C)o1 (centres undefined)	-1.81	-11*	i	i	i	i
C/C=C(\C)CN1CCC(n2nccc2NC(=O)CCOc2ccccc2)CC1	-1.63	i	i	i	i	i
